Only some compounds are listed: those with a hit (about 2.5% of all), similar ones and a draw of the others.
NPY Y1 blocker – antagonists of human neuropeptide Y receptor Y1. actives 1% (n = 200,000). P25929. inhibition, % at 3.6 µM. AID 1040. HEK293-CNG Y1 cells, membrane potential fluorescence; NPY at EC95, then isoproterenol;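 active means inhibition above the campaign mean inhibition of all tested compounds plus 3 SD, cut at about 20% in these data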;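 further: 0% = DMSO wells given NPY plus isoproterenol and 100% = isoproterenol alone without NPY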
Target sequence (P25929 whole entry, looked up): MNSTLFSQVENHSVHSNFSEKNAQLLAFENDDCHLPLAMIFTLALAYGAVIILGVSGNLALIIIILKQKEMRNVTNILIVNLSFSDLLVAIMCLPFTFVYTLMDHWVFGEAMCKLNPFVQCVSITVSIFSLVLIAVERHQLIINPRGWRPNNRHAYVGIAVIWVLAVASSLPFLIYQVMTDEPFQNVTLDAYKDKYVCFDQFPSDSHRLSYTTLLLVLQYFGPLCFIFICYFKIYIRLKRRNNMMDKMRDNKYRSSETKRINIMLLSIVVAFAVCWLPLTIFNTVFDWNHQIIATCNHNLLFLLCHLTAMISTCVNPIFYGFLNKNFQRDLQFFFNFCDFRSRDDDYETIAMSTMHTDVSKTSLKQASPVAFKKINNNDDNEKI
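Test system – HEK293 Y1/CNG channel cell line · Also added – NPY agonist 25 nM, then isoproterenol 1 µM plus Ro 20-1724 25 µM · Compound dosing – one concentration, 3.6 µM, in 0.4% DMSO · Schedule – compound incubation 1 h at room temperature, readout 45 min post-stimulation · Technique – fluorescence, membrane potential probe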
NPY-Y2 antag – NPY-Y2 (human) receptor antagonism; P49146; NPY-Y2 expressing cells, antagonist mode; inhibition, % at 2.7 µM; actives 0.99% (n = 140,000); AID 793; in the data active means inhibition above about 17%;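 further: 0% = vehicle with agonist challenge and 100% = reference antagonist with challenge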
NPY2 pot ag – human NPY-Y2 potentiation or agonism, primary screen; actives 0.45% (n = 220,000); P49146; cells expressing NPY-Y2, potentiator/agonist read-out; activation, % at 3.6 µM; in the data active means activation above about 27%;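 further: cells stimulated with NPY near EC25 plus isoproterenol at EC100; 0% = vehicle plus submaximal agonist and 100% = vehicle plus saturating agonist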
Insulin prom inh – TRM-6 insulin promoter activity inhibition. actives 0.9% (n = 130,000). AID 1273. inhibition, % at 2 µM. TRM-6 cells, insulin promoter-eGFP reporter, imaging; reporter expression induced with tamoxifen;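 active means inhibition above the mean plus 3 SD, with well images judged a real hit on visual review, cut at about 60% in these data, passing the limit was not always enough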
NPY1 pot ag – potentiates or activates human NPY-Y1 receptor. P25929. NPY-Y1 expressing cells, potentiator/agonist activation. activation, % at 3.6 µM. actives 0.37% (n = 220,000). AID 1304; in the data active means activation above about 33%, passing the limit was not always enough;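 further: cells stimulated with NPY at EC10 then isoproterenol at EC100; 0% = low agonist plus stimulus and 100% = saturating agonist plus stimulus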
Ins promoter up – MIN6 insulin promoter up-regulation; MIN6 insulin promoter-GFP reporter, high-content imaging; active compounds read high; z-score at 5 µM; actives 0.3% (n = 190,000); AID 1625;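 active means z-score above 3 at 5 µM with at least 500 cells counted in the well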
NPY-Y1 confirm – human NPY-Y1 potentiation or agonism, confirmation | shares compounds with NPY1 pot ag | cell-based NPY-Y1 potentiator/agonist assay | activation, % at 3.6 µM | actives 20% (n = 280); in the data active means activation above about 45%;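 further: cells challenged with NPY at its EC10 plus isoproterenol stimulus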
NPY-Y2 counter – potentiates or activates NPY-Y2, counter-screen for NPY-Y1 hits | shares compounds with NPY1 pot ag | HEK293-CNG cells, membrane-potential fluorescence (FLIPR), 1536-well | activation, % at 3.6 µM | actives 20% (n = 280) | AID 1649; in the data active means activation above about 33%
NPY-Y1 ag – counter-screen for NPY-Y1 potentiators: agonists of human NPY-Y1 | actives 50% (n = 280) | HEK293 Y1-CNGC, membrane potential fluorescence, agonist mode | shares compounds with NPY1 pot ag | AID 1697 | activation, % at 3.6 µM;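 active means percent activation above the mean of DMSO-only control wells plus 3 SD of those wells, cut at about 18% in these data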;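 further: cells challenged with isoproterenol plus Ro 20-1724 with no NPY in test wells; Y1 agonism lowers isoproterenol-driven cAMP and reduces probe fluorescence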
NPY-Y2 ag – human NPY-Y2 agonism as NPY-Y1 counter-screen | shares compounds with NPY1 pot ag | HEK293 Y2-CNGC, membrane potential fluorescence, agonist mode | activation, % at 3.6 µM | actives 67% (n = 280);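 active means activation above the solvent-only control wells' mean plus 3 SD, cut at about 11% in these data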;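 further: 0% = DMSO with isoproterenol and 100% = 40 nM NPY maximal response; agonism lowers cAMP so well fluorescence drops in active wells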
CNGC inh 2 – blocks cyclic nucleotide gated channel in NPY-Y1 counter-screen; shares compounds with NPY1 pot ag; HEK293-CNG parental, isoproterenol cAMP, membrane potential fluorescence; inhibition, % at 3.6 µM; actives 42% (n = 280); AID 1704;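 active means inhibition above the mean of stimulated solvent-only control wells plus 3 SD, cut at about 22% in these data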;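 further: 0% = isoproterenol-stimulated DMSO wells and 100% = unstimulated DMSO wells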
* hit, by the source's call; . = not tested or not shown.

SMILES	NPY Y1 blocker	NPY-Y2 antag	NPY2 pot ag	Insulin prom inh	NPY1 pot ag	Ins promoter up	NPY-Y1 confirm	NPY-Y2 counter	NPY-Y1 ag	NPY-Y2 ag	CNGC inh 2
CCOC(=O)CSc1nc(=O)n2ccccc2n1	6.5	.	-20.1	.	68.5*	0.02	1.8	-3.0	2.2	-6.0	-5.0
Cc1ccc(N2C(=O)NC(NC(=O)c3ccc(Cl)cc3)(C(F)(F)F)C2=O)cc1 (configuration not stated)	6.5	9.7	-12.9	-52.8	-11.3	0.03	.	.	.	.	.
COc1ccc(CC(=O)Nc2ccc(C(C)=O)cc2)cc1	-9.2	.	13.6	25.0	37.2*	.	23.4	14.7	32.6*	34.9*	31.3*
COC(=O)[C@@]1(Cc2ccc(OC)cc2)[C@H]2c3cc(C(=O)N4CCCC4)n(Cc4ccc(OC)c(OC)c4)c3C[C@H]2CN1C(=O)c1ccccc1	10.5	11.5	-8.7	-10.0	-23.1	-0.89	.	.	.	.	.
Cc1[nH]c2ccccc2c1/C=N/NC(N)=S	.	.	13.4	.	-6.0	-0.42	.	.	.	.	.
O=C1/C(=C/c2ccccn2)SC(=S)N1c1cccc(O)c1	.	.	29.2	.	54.0*	.	57.1*	37.8*	41.2*	36.8*	32.3*
COc1cccc(/C=N/Nc2snc(SC)c2C#N)c1O	-0.9	0.8	8.4	0.0	49.7*	-2.99	-4.6	4.1	-1.8	18.0*	5.6
COC(=O)[C@@H]1CC[C@H](C)[C@@H](c2ccc(C)cc2)N1C(=O)c1ccc(/C=N/OC[C@@H](O)[C@H]2O[C@@H]3OC(C)(C)O[C@@H]3[C@H]2O)cc1	-3.2	-0.1	16.1	-52.4	38.9*	-1.47	5.7	0.0	-2.4	6.2	-10.2
Cc1nn(Cc2ccccc2Cl)c(C)c1C(=O)NCc1ccco1	1.2	-0.2	3.0	-50.0	-3.3	.	.	.	.	.	.
CCN(CC)CC(=O)Nc1sc(C)c(C)c1C(=O)c1ccc(C)cc1	2.4	.	-7.2	-26.7	-16.4	-0.58	.	.	.	.	.
COc1ccc(-c2c(C#N)c(N)nc3sc(C(=O)c4ccccc4)c(N)c23)cc1	-2.0	2.0	-0.1	41.2	-4.6	-0.47	.	.	.	.	.
Cc1ccccc1C(=O)N1CCN(c2ccc(NC(=S)NC(=O)c3cccs3)cc2)CC1	-6.5	.	15.4	.	35.8*	-0.76	-0.4	14.3	11.2	15.3*	19.1
CC(=O)c1c(C)nc(-c2ccc(Cl)cc2)nc1N	-1.9	.	-10.3	.	88.2*	1.68	3.8	-1.5	-12.4	-8.2	-6.0
Cn1nc(C(F)(F)F)c(-c2ccc(F)cc2)c1NC(=O)Nc1ccc(F)cc1	.	.	38.4	.	48.4*	0.54	59.1*	45.2*	58.4*	51.5*	49.2*
CC(C)C(=O)Nc1nnn(C)n1	-0.1	1.4	-0.3	14.3	4.7	1.04	.	.	.	.	.
O=C1C2C3c4ccccc4C(Br)(c4ccccc43)C2C(=O)N1c1ccccc1O (configuration not stated)	-3.2	-1.3	21.4	7.1	37.7*	0.22	33.3	22.0	25.8*	14.7*	31.8*
CCOC(=O)C1=C(C)C2C3C(=O)N(c4cc(C)ccc4C)C(=O)C3C1(C)C1C(=O)N(c3cc(C)ccc3C)C(=O)C21 (configuration not stated)	-0.4	-3.0	8.4	.	44.3*	.	17.2	8.7	16.1	8.4	10.3
O=C(O)CNC1=NCCC1	.	.	.	.	.	0.35	.	.	.	.	.
COC(=O)c1ccc(NC(=O)CN(c2ccc(OC)cc2)S(C)(=O)=O)cc1	-7.4	-5.4	8.8	60.0	42.9*	-1.35	30.4	16.4	40.8*	32.8*	31.6*
